Test results as given in PubChem BioAssay AID504476 (NMMLSC, 2011).
The source made the active and inactive calls.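 Rule for the calls: active = toxic dose divided by the dose restoring drug killing exceeds 10, where toxic dose is under 15 µM; inactive = the rest.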

System: Jurkat/DNR + daunorubicin, trypan blue viability, 3 d
Test: daunorubicin sensitization of ABCB1 resistant cells, SAR follow-up, cell-based, Jurkat/DNR, trypan blue viability, SAR set 2 (AID 504476)
Settings: for CC50: measured here: TD50 toxicity without chemotherapeutic
In short: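 read-out = concentration halving cell viability | test system = Daunorubicin-resistant Jurkat/DNR cells | amount = 100,000 cells per mL | incubation = 3 days exposure | detection = trypan blue exclusion with light-microscopy cell counting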

Row | SMILES | EC50 | CC50 [µM]
1 | COc1cccc(-c2cc(N3CCN(C(=O)c4ccoc4)CC3)n3nc(-c4ccccc4)cc3n2)c1 | 180 nM (inactive) | 5.7
2 | CC(=O)N1CCN(c2cc(-c3ccco3)nc3cc(-c4cccc(Cl)c4)nn23)CC1 | 80 nM | 17.6
3 | O=C(c1ccoc1)N1CCCN(c2cc(-c3ccco3)nc3cc(-c4ccccc4)nn23)C1 | 350 nM (inactive) | 12
4 | COc1ccc(-c2cc3nc(-c4ccco4)cc(N4CCN(C(=O)c5ccoc5)CC4)n3n2)cc1 | 5770 nM | > 100
5 | Cc1ccc(-c2cc3nc(-c4ccco4)cc(N4CCN(Cc5ccoc5)CC4)n3n2)cc1 | 350 nM (inactive) | 12.5
6 | O=C(c1ccoc1)N1CCN(c2cc(-c3ccoc3)nc3cc(-c4ccccc4)nn23)CC1 | 420 nM (inactive) | 7.3
7 | O=C(c1ccoc1)N1CCN(c2cc(-c3ccco3)nc3cc(-c4ccco4)nn23)CC1 | 190 nM (inactive) | 1.93
8 | COc1ccccc1-c1cc(N2CCN(C(=O)c3ccoc3)CC2)n2nc(-c3ccccc3)cc2n1 | 170 nM (inactive) | 3.7
9 | CC(=O)N1CCN(c2cc(-c3ccco3)nc3cc(-c4ccccc4)nn23)CC1 | 190 nM (inactive) | 10.1
10 | COc1cccc(-c2cc3nc(-c4ccco4)cc(N4CCN(C(C)=O)CC4)n3n2)c1 | 320 nM | 49.3
